# High-throughput results from PubChem BioAssay.
# Only some compounds are listed: those with a hit (about 12% of all), similar ones and a draw of the others.
# Diaphorase act – counter-screen for diaphorase-based assays: diaphorase activators and chemical reducers. AID 1229. actives 0.005% (n = 190,000). activation factor at 20 µM. Diaphorase/resazurin coupled assay, resorufin fluorescence, 16 min; stronger effect = higher value; 1 = vehicle wells, 0 = NADH-free wells;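 active = diaphorase activity raised at least twofold by the compound at 20 µM; inactive = activation factor below 2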
#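 Material: bacterial diaphorase enzyme (C. kluyveri); amount: enzyme 0.07 U/mL final; reagent: NADH substrate 0.114 mM plus resazurin dye 0.1 mM, final; doses: single compound dose of 20 µM, 1% DMSO final; timing: 16 min enzyme reaction, ambient temperature; measured by: fluorescence of resorufin, 544 nm excitation, 590 nm emission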
# Diaphorase inh – counter-screen for diaphorase-based assays: diaphorase inhibitors and chemical oxidizers; diaphorase resazurin-to-resorufin fluorescence, NADH, 16 min; bacterial (C. kluyveri) enzyme, not human; actives 0.69% (n = 190,000); AID 1217; inhibition, % at 20 µM;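 active = primary screen inhibition at 20 µM above a set limit, cut at about 50% in these data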;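 also: plate controls were DMSO with full reaction for no effect and wells lacking NADH for full effect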
#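 Detection: fluorescence of resorufin formed from resazurin, Ex 544/Em 590 nm; test system: Clostridium kluyveri diaphorase enzyme; amount: 0.14 U/mL diaphorase, enzyme working solution; times: 16-min room-temperature incubation before reading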
# Lmaj promast – Leishmania major promastigote growth inhibition | Leishmania major promastigotes, resazurin fluorescence viability | actives 9% (n = 200,000) | AID 1063 | inhibition, % at 10 µM; in the data active = inhibition above about 50%;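 also: promastigotes grown with compound for 44 hours at 28 °C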
# Cl transport mod – modulates chloride dependent transport by human KCC2 | actives 2.2% (n = 190,000) | B-score of Tl+ flux slope (higher = more flux/activation; lower = inhibition) at 10 µM | KCC2 cells, thallium flux FluoZin-2 fluorescence | Q9H2X9;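 active = thallium flux slope and its plate-corrected score both differing from the plate sample mean at a set confidence after two filtering rounds, in either direction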;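 also: slope of fluorescence scaled to starting intensity during 10 to 20 s after thallium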
# Target sequence (Q9H2X9 whole entry, looked up): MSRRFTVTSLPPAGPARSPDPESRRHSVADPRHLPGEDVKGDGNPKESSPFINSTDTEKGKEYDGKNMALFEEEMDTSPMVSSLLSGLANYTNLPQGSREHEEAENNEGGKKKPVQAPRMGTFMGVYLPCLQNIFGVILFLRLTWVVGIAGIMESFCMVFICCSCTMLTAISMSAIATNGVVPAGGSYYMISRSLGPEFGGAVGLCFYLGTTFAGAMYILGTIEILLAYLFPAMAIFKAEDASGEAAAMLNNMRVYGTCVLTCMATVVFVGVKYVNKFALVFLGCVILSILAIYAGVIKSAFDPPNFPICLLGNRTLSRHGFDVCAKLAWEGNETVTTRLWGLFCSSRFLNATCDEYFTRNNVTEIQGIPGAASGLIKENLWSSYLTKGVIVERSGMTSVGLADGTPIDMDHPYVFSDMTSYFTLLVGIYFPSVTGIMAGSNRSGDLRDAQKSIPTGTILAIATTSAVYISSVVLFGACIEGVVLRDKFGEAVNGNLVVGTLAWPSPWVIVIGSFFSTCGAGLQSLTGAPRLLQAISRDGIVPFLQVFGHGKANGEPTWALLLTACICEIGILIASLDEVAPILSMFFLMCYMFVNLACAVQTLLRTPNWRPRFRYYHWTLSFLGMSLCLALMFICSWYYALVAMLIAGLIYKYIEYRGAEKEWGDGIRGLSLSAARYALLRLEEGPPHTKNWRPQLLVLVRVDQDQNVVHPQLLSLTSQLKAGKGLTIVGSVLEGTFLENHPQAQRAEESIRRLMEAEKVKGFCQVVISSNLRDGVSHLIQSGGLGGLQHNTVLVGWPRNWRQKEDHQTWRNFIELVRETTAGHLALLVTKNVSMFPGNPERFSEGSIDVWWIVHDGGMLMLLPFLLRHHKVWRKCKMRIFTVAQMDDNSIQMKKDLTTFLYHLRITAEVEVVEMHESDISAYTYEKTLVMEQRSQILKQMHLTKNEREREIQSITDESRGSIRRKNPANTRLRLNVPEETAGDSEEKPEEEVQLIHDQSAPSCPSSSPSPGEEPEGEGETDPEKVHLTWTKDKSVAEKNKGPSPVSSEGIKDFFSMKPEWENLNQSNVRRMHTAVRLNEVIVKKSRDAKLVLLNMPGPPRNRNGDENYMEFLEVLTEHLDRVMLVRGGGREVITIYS
# WT yeast gro inh – growth inhibition of WT yeast, mitochondrial fusion screen; mitochondrial fusion phenotypic screen, WT strain; inhibition, % at 10 µM; actives 2.1% (n = 190,000); AID 1362; in the data active = inhibition above about 58%; tested in S. cerevisiae
# ROMK primary – modulators of human ROMK potassium channel; AID 1918; B-score at 10 µM; P48048; actives 2% (n = 130,000); Tet-inducible ROMK, thallium flux fluorescence; actives lie on both sides;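 active = signal ratio slope over the read window, or its plate-corrected B-score, at least 3 SD from the plate mean, either direction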;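 also: B-score of the F/F0 ratio slope over 7 to 12 s after thallium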
# Active calls of the source: *; / = no result given.
SMILES,Diaphorase act,Diaphorase inh,Lmaj promast,Cl transport mod,WT yeast gro inh,ROMK primary
Cc1ccc(Cn2nnnc2CN2CCC(n3nnc4cc(C(F)(F)F)ccc43)CC2)cc1,0.7,26,53*,-0.48,55,/
C[N+]1(CC(COCc2ccccc2)OC(=O)Cc2ccccc2)CCOCC1 (stereo unspecified),0.9,12,-7,-0.8,6,0.19
CCC(C)C12CN3CCN(CC(C)(C3)C1=O)C2 (stereo unspecified),0.9,5,1,-0.56,4,0.95
CC12CCC3C(CC=C4CC(O)CCC43C)C1C/C(=C\c1ccccc1F)C2=O (stereo unspecified),0.9,11,1,1,65*,/
COc1ccc(CN2CCCC(C(=O)c3sccc3C)C2)cc1O (stereo unspecified),0.9,6,39,0.29,-2,-0.036
CSc1nnc(C2CCNCC2)n1C,1,4,2,/,65*,0.25
CCOC(=O)c1sc(N=Nc2c(O)[nH]c(=O)[nH]c2=O)c(C(=O)OCC)c1C,1,-2,59*,-0.14,-253,-0.057
COc1cc(C(c2c(C)[nH]n(-c3ccccc3)c2=O)c2c(C)[nH]n(-c3ccccc3)c2=O)cc(OC)c1OC,0.8,20,95*,0.6,2,0.73
C=CCn1c(O)c(/C(C)=N/N2CCCCCC2)c(=O)[nH]c1=O,/,/,/,0.1,/,1.4
CNc1cc(N2CCNCC2)ccc1[N+](=O)[O-],0.9,8,6,1.4,2,-2.6
C/C1=C\[C@@H](C)C/C=C/[C@H]2[C@@H]3O[C@]3(C)[C@@H](C)[C@H]3[C@H](Cc4c[nH]c5ccccc45)NC(=O)[C@]32C(=O)/C=C/C(=O)[C@@H]1O,0.8,20,-2,0.43,71*,/
Cc1ncc(CN2CCCC(C(=O)c3ccc(C(C)(C)C)cc3)C2)s1 (stereo unspecified),0.8,18,91*,/,31,-2.1
O=C1NC(=O)N(Cc2ccco2)C(=O)/C1=C/c1ccc(-c2cccc([N+](=O)[O-])c2)o1,0.7,30,99*,-0.77,13,/
CCC1(CC)C(=O)N(C)C(=O)NC1=NC,/,/,/,1,/,/
O=C(c1ccc(Cl)cc1)C1CCCN(C2CCSCC2)C1 (stereo unspecified),0.9,6,91*,-0.071,-6,-0.56
COc1ccc(C=C2C(=O)N(C)C(=O)N(C)C2=O)cc1CSc1ccccn1,0.9,9,-2,1.6,0,/
CC(NCc1ccccc1Cl)C(O)c1ccccc1 (stereo unspecified),1,-3,3,/,17,-0.32
COc1ccc(-c2cc(=NCCC(=O)O)c3cc(C)ccc3o2)cc1,1,-4,62*,0.45,-6,0.5
COC(=O)C1C(O)C(C)C(O)C(C)/C=C\C=C(/C)C(=O)Nc2c(C)c(OC(C)=O)c3c(c2O)C(=O)C(C)=C2OCOC(=C23)/C(C)=C/C(C)(O)C(O)C(C)C1O (stereo unspecified),/,/,/,0.85,/,/
O=C(c1cccc2ccccc12)C1CCCN(C2CCC2)C1 (stereo unspecified),0.8,21,74*,1.4,4,-0.26
CC(=O)N1N=C(c2cccnc2)OC1c1ccccc1Cl (stereo unspecified),/,/,/,-0.34,/,-0.17
CC1C(c2cccs2)=[N+]([O-])C(C)(C(=O)c2cccs2)N1O (stereo unspecified),0.9,10,-6,0.59,14,0.55
CNCC(C)c1ccccc1 (stereo unspecified),1,2,-1,/,-11,-0.37
O=c1c2ccccc2nc(/C=C/c2ccc3c(c2)OCO3)n1-c1cccc(O)c1,0.8,19,10,0.78,-15,-0.22
Cc1ncc(CN2CCCC(C(=O)c3cccc(Cl)c3)C2)s1 (stereo unspecified),0.8,23,85*,0.092,0,0.071
CCN(CC)CCCC(C)N=C(c1ccccc1)c1c(O)n(C)c(=O)n(C)c1=O (stereo unspecified),0.9,6,95*,0.89,-9,-0.0026
CCCCn1c(=O)c(C(=O)Nc2nc3ccccc3[nH]2)c(O)c2ccccc21,0.9,11,/,/,/,/
NCCc1c[nH]c2ccccc12,0.9,10,-3,0.37,-7,-0.44
O=[N+]([O-])c1ccc(N2CCNCC2)cc1N1CCCCCC1,0.9,9,99*,1.5,-2,-2.7
CCN(CC)CCN/N=C(\C)c1c(O)[nH]c(=O)[nH]c1=O,/,/,/,1.6,/,0.73
